Reference: ChEMBL document CHEMBL1149315, “Insertion of an aspartic acid moiety into cyclic pseudopeptides: synthesis and biological characterization of potent antagonists for the human Tachykinin NK-2 receptor” (J Med Chem, 2004)
The source made the active and inactive calls.

Columns and labels:
[1] = biological target: T1, Substance-K receptor (Oryctolagus cuniculus) (UniProt P79218); experiment: Antagonist activity at NK2 receptor in rabbit pulmonary artery assessed as effect on neurokinin A-induced mechanical activity; type: functional; conditions: filed as antagonist
T1 sequence (whole entry): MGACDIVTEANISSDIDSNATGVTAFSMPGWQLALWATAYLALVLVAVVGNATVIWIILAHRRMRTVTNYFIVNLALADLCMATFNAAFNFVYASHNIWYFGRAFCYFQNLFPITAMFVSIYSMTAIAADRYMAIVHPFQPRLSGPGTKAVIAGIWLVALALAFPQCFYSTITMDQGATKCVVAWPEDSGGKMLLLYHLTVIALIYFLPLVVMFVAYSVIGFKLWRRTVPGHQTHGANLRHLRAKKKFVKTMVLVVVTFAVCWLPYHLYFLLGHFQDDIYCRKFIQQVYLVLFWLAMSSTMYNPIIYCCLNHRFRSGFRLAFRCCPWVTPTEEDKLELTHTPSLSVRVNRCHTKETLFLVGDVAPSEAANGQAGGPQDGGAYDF
In short: (§1)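 Isolated smooth muscle strips were held in oxygenated (96% O2/4% CO2) Krebs–Henseleit at NaCl 119, NaHCO3 25, KH2PO4 1.2, MgSO4 1.5, CaCl2 2.5, KCl 4.7 and glucose 11 mM. Cumulative agonist concentration–response curves were run after 15 min antagonist incubation. pKB = log(dose ratio − 1) − log[antagonist], as the mean of individual values.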

[2] = biological target: T2, Substance-K receptor (Rattus norvegicus) (UniProt P16610); experiment: Antagonist activity at NK2 receptor in rat urinary bladder assessed as effect on beta-Ala8]NKA(4-10)-induced mechanical activity; type: functional; conditions: filed as antagonist; in short: as §1
T2 sequence (whole entry): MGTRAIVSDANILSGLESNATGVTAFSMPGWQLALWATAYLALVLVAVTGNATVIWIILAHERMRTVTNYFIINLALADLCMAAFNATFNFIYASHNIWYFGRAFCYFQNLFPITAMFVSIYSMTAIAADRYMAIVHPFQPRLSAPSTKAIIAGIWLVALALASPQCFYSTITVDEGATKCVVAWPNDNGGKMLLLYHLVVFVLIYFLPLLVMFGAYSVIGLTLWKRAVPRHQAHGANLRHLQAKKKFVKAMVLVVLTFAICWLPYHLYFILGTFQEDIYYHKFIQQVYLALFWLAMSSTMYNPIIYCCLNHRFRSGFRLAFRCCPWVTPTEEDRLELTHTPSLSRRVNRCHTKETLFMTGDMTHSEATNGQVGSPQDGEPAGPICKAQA

[3] = biological target: T3, Substance-K receptor (Homo sapiens, UniProt P21452); experiment: Displacement of [125I]neurokinin A from human NK2 receptor expressed in CHOK1 cells; type: cell-based, CHO-K1
T3 sequence (P21452 whole entry): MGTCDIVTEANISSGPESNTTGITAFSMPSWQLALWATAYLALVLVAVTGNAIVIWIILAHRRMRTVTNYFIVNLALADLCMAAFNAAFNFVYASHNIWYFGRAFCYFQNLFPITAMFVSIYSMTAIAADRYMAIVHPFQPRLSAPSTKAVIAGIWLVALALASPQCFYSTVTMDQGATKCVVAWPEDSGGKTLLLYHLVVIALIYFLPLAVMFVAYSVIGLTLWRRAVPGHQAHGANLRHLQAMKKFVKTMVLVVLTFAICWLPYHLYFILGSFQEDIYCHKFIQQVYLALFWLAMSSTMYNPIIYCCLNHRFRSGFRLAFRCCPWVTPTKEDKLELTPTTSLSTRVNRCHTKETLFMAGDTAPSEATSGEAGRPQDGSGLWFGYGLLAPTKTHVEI
In short: (§2)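 Competition binding was run on membranes of cells stably transfected with the human receptor: U-373MG for NK-1, CHO-K1 for NK-2 and NK-3. NK-1 used [3H][Sar9]SP sulfone at 1.2 nM. Affinity is given as pKi (−log Ki).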

[4] = biological target: Substance-P receptor (Cavia porcellus) (UniProt P30547); experiment: Antagonist activity at NK1 receptor in guinea pig ileum assessed as effect on substance P methyl ester-induced mechanical activity; type: functional, tissue-based; in short: as §1
Chain of Substance-P receptor (Cavia porcellus) (P30547 whole entry): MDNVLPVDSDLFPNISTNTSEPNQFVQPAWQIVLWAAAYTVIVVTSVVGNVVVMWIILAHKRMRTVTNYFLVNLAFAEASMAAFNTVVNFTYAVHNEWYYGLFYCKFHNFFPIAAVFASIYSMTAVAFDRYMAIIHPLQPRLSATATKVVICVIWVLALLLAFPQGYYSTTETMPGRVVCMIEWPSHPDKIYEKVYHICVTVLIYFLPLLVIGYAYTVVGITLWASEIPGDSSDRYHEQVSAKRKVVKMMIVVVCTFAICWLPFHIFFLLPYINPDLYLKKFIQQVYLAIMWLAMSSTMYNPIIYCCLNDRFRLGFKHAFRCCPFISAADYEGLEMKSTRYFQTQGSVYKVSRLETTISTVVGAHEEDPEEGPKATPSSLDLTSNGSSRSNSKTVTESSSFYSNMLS

[5] = biological target: T4, Neuromedin-K receptor (Cavia porcellus) (UniProt P30098); experiment: Antagonist activity at NK3 receptor in guinea pig ileum assessed as effect on senktide-induced mechanical activity; type: functional, tissue-based; conditions: filed as antagonist
T4 sequence (whole entry): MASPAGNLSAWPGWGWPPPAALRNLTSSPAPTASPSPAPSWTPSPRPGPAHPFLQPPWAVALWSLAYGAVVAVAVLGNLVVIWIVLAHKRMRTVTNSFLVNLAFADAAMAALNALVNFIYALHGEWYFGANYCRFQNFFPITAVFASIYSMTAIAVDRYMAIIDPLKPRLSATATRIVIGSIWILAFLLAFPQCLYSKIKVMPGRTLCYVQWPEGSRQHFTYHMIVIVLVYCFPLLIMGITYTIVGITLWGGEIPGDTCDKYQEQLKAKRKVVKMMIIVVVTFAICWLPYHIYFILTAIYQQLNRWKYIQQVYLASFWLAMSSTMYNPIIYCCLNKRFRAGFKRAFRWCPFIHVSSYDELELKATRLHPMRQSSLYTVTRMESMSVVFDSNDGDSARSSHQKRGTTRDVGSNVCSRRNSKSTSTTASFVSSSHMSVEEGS

[6] = biological target: Substance-P receptor (Homo sapiens, UniProt P25103); experiment: Displacement of [3H][Sar9]SP sulfone from human NK1 receptor expressed in U373MG cells; type: cell-based, U-373MG ATCC; in short: as §2
Chain of Substance-P receptor (P25103 whole entry): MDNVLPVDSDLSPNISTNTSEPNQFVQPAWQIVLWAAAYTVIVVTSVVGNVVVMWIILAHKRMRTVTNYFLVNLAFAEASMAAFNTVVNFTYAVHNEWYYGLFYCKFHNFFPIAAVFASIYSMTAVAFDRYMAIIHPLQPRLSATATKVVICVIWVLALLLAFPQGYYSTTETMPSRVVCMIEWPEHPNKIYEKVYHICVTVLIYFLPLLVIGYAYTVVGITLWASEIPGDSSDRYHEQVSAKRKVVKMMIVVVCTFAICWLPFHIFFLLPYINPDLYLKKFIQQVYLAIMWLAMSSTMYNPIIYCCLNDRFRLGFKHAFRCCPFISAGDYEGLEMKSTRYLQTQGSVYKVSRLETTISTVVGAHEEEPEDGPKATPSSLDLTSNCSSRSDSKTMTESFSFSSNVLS

[7] = biological target: T5, Neuromedin-K receptor (Homo sapiens, UniProt P29371); experiment: Displacement of [125I][MePhe7]NKB from human NK3 receptor expressed in CHOK1 cells; type: cell-based, CHO-K1; in short: as §2
T5 sequence (P29371 whole entry): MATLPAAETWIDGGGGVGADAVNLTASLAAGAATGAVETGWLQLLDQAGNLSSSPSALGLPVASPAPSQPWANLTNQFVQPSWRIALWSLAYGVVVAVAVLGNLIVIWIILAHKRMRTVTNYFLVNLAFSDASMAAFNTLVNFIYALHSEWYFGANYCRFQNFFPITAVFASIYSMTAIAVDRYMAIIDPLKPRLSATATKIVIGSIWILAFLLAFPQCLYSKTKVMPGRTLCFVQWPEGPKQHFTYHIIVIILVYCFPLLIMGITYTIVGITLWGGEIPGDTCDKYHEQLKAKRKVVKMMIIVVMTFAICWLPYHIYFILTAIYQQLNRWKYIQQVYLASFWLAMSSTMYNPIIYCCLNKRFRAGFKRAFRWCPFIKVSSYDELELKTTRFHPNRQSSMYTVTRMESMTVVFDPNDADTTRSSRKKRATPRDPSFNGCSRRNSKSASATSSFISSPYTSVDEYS

[8] = test system: Cavia porcellus; experiment: Inhibition of [beta-Ala8]NKA(4-10)-induced bronchoconstriction in anesthetized Dunkin Hartley guinea pig at 10 nmol/kg, it relative to control; type: functional
In short: (§3)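 Male Dunkin Hartley guinea pigs (350–400 g) were anesthetized with urethane 1.5 g/kg sc, kept at 36 °C and ventilated at 60 strokes/min. After two reproducible control responses to agonist (1 nmol/kg iv, jugular vein), antagonist was given intratracheally near the bronchial bifurcation. Dosing was 5 and 30 min before challenge, with challenges repeated every 30 min up to 4 h. Bronchoconstriction = insufflation pressure rise over basal (mmHg), expressed as % inhibition of control.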

[9] = test system: Cavia porcellus; experiment: Inhibition of [beta-Ala8]NKA(4-10)-induced bronchoconstriction in anesthetized Dunkin Hartley guinea pig at 100 nmol/kg, it relative to control; type: functional, organism-based; conditions: 10 nmol/kg, in the assay text read “10 nmol/kg” for “100 nmol/kg”; in short: as §3
[10] = test system: Cavia porcellus; experiment: Inhibition of [beta-Ala8]NKA(4-10)-induced bronchoconstriction in intratracheally dosed anesthetized Dunkin Hartley guinea pig; type: functional; conditions: Trachea, inhaled or nasal; in short: as §3

Row | pKb [1] | pKb [2] | Ki [3] | pKb [5] | SMILES | further results
1 | 8.5 | 8.9 | – | – | O=C1C[C@H](N2CCOCC2)C(=O)NC[C@@H](Cc2ccccc2)NC(=O)[C@H](Cc2ccccc2)NC(=O)[C@H](Cc2c[nH]c3ccccc23)N1 | –
2 | 8.1 | – | 0.158 nM (antagonist) | – | N[C@@H]1CC(=O)N[C@@H](Cc2c[nH]c3ccccc23)C(=O)N[C@@H](Cc2ccccc2)C(=O)N[C@H](Cc2ccc(Cl)c(Cl)c2)CNC1=O | –
3 | 7.9 | – | 2 nM (antagonist) | – | N[C@@H]1CC(=O)N[C@@H](Cc2c[nH]c3ccccc23)C(=O)N[C@@H](Cc2ccccc2)C(=O)N[C@H](Cc2ccccc2)CNC1=O | –
4 | – | 9.7 | 0.158 nM (antagonist) | 6.4 | O=C1C[C@@H](NC(=O)CN2CCC(N3CCOCC3)CC2)C(=O)NC[C@@H](Cc2ccccc2)NC(=O)[C@H](Cc2ccccc2)NC(=O)[C@H](Cc2c[nH]c3ccccc23)N1 | pKb ([4]; filed as antagonist): 7.5; Ki [6]: 126 nM (antagonist); Ki [7]: 1260 nM (antagonist); inhibition in vivo at 0.01 µmol/kg [8]: 80%; Activity [9]: Active; ED50 [10]: 0.00015 µmol/kg
5 | 7.7 | – | – | – | N[C@H]1CC(=O)NC[C@@H](Cc2ccccc2)NC(=O)[C@H](Cc2ccccc2)NC(=O)[C@H](Cc2c[nH]c3ccccc23)NC1=O | –
6 | 8.9 | 9.2 | – | 6.1 | O=C1C[C@@H](N2CCOCC2)C(=O)NC[C@@H](Cc2ccccc2)NC(=O)[C@H](Cc2ccccc2)NC(=O)[C@H](Cc2c[nH]c3ccccc23)N1 | pKb ([4]; filed as antagonist): 6.2
7 | 7.7 | – | 1.58 nM (antagonist) | – | O=C1C[C@@H](N2CCNCC2)C(=O)NC[C@@H](Cc2ccccc2)NC(=O)[C@H](Cc2ccccc2)NC(=O)[C@H](Cc2c[nH]c3ccccc23)N1 | –
8 | – | 9.5 | 0.1 nM (antagonist) | 5.9 | NS(=O)(=O)N1CCN(CC(=O)N[C@@H]2CC(=O)N[C@@H](Cc3c[nH]c4ccccc34)C(=O)N[C@@H](Cc3ccccc3)C(=O)N[C@H](Cc3ccccc3)CNC2=O)CC1 | pKb [4]: < 5.5; Ki [6]: 200 nM (antagonist); Ki [7]: 7940 nM (antagonist); Activity [9]: Active; ED50 [10]: 0.00027 µmol/kg
9 | 7.2 | – | 15.8 nM (antagonist) | – | N[C@@H]1CC(=O)NC[C@@H](Cc2ccccc2)NC(=O)[C@H](Cc2ccccc2)NC(=O)[C@H](Cc2c[nH]c3ccccc23)NC1=O | –
10 | 8.6 | 8.9 | 0.2 nM (antagonist) | – | N[C@H]1CC(=O)N[C@@H](Cc2c[nH]c3ccccc23)C(=O)N[C@@H](Cc2ccccc2)C(=O)N[C@H](Cc2ccc(Cl)c(Cl)c2)CNC1=O | –
11 | 9.2 | 9.1 | 0.0631 nM (antagonist) | 6.4 | O=C1C[C@@H](NC2CCOCC2)C(=O)NC[C@@H](Cc2ccccc2)NC(=O)[C@H](Cc2ccccc2)NC(=O)[C@H](Cc2c[nH]c3ccccc23)N1 | pKb ([4]; filed as antagonist): 6.1
12 | 8.4 | 8 | 0.251 nM (antagonist) | – | O=C1C[C@@H](N2CCOCC2)C(=O)NC[C@@H](Cc2ccc(Cl)c(Cl)c2)NC(=O)[C@H](Cc2ccccc2)NC(=O)[C@H](Cc2c[nH]c3ccccc23)N1 | –
13 | – | 9.2 | – | 5.8 | O=C1C[C@@H](NC(=O)CN2CCC(N3CCCCC3)CC2)C(=O)NC[C@@H](Cc2ccccc2)NC(=O)[C@H](Cc2ccccc2)NC(=O)[C@H](Cc2c[nH]c3ccccc23)N1 | pKb ([4]; filed as antagonist): 6.8
14 | 8.6 | – | 1 nM (antagonist) | – | O=C1C[C@H](NC2CCOCC2)C(=O)NC[C@@H](Cc2ccccc2)NC(=O)[C@H](Cc2ccccc2)NC(=O)[C@H](Cc2c[nH]c3ccccc23)N1 | –
15 | 8.1 | 8.1 | – | – | O=C1CCC(=O)N[C@@H](Cc2c[nH]c3ccccc23)C(=O)N[C@@H](Cc2ccccc2)C(=O)N[C@H](Cc2ccc(Cl)c(Cl)c2)CN1 | –
16 | 8.2 | – | 1.58 nM (antagonist) | – | O=C1C[C@@H](N2CCCCC2)C(=O)NC[C@@H](Cc2ccccc2)NC(=O)[C@H](Cc2ccccc2)NC(=O)[C@H](Cc2c[nH]c3ccccc23)N1 | –
